Laboratory results reported in the EternaBench riboswitch data.

Test system: MS2 coat protein
Experiment: apparent Kd, MS2 coat protein; higher = weaker binding; RNA-MaP array; FMN 200 µM where present
Outline: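 Green signal from SNAP-549-labelled MS2 coat protein was normalised to red-channel RNA signal and to the median Fmax of control clusters. The protein was titrated from 0.7 or 1.5 nM, doubling to 3 µM, without and then with constant ligand, over designs transcribed by stalled E. coli RNA polymerase on Illumina sequencing-chip clusters, in 100 mM Tris-HCl pH 7.5, 80 mM KCl, 4 mM MgCl2, BSA, DTT, yeast tRNA and Tween-20. The apparent Kd is the median of filtered per-cluster binding-curve fits.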

[1] = designed as: OFF switch for flavin mononucleotide, no ligand
[2] = ligand present: flavin mononucleotide, designed as: OFF switch for flavin mononucleotide
[3] = designed as: ON switch for flavin mononucleotide, no ligand
[4] = ligand present: flavin mononucleotide, designed as: ON switch for flavin mononucleotide

| Sequence | apparent Kd [1] | apparent Kd [2] | apparent Kd [3] | apparent Kd [4] |
| --- | --- | --- | --- | --- |
| GUGUACGGAGGAUAUGUAUGGGCAGGCUGACCUGCAGCUUCACAUGAGGAUCACCCAUGUAGAAGGCUGUGCAC | 12.1 nM | 24.2 nM |  |  |
| GGGCAAAAGUAGAAGGGAUAUACGAAAAGUAUAUCAGGAUAUACAUGAGGAUCACCCAUGUUCUGAAAGUGAAAAUCCUCCCUA | 40.8 nM | 317 nM |  |  |
| GCUUUAUUGGUCAGGAUAUACAUUUGUUACUCUUUGUAGAAGGGACAUGAGGAUCACCCAUGUACAUUACAUUC | 23.2 nM | 24.3 nM |  |  |
| GGAUAGGACAGAGGAUAUACGUGCUAGAGAUACUAGCAAAAUUUUCUCACAUGAGGAUCACCCAUGUAGAAGGCUGUCCUAUCG | 5.08 nM | 17.4 nM |  |  |
| ACAUGAGGAUCACCCAUGUAGAAUGAAGAAGGUGGAUACUUGUGACUCACCCAUGUACAUAGGACUAAGGAUAUUCUAAUAAUU |  |  | 25.1 nM | 23 nM |
| UGGUUGUGUGUUAGGAUAUGGUCUGGUGUUUCGGGCUAGAAGGGACAUGAGGAUCACCCAUGUGGCUGGCGGGU | 127 nM | 126 nM |  |  |
| GUUUAGUGAGGAUAUGUGGCGUAGAUCGAGCGCGGUCGGCUACAGAAGGCACAUGAGGAUCACCCAUGUUUCUC | 59.5 nM | 372 nM |  |  |
| GUGGAGUAAGGAUAUACAUGAGGAUCACCCAUGUGAGGGUAUGAGAAGGGAAUGAGAGGUAGAAGGUACGAGGG | 172 nM | 107 nM |  |  |
| GUACUACAUGAGGAUCACCCAUGUCAGGAUAUGUGAAUUUCAUCAAAAGAUGAAAUUCGUAGAAGGGACAGUAC | 22.2 nM | 29.4 nM |  |  |
| AGUAAGAUGCAGAAGGUGUUAGCUAGAGCUACGACAUGAGGAUCACCCAUGUACUAGAAACAGUACAAGGAUAUGCAUCUUACU |  |  | 18.4 nM | 6.43 nM |
| GCCCAACAUGAGGAUCACCCAUGUAAGGAUAUUGGAUGUGUGUGGAAACAUAUAUAAACGAGAAGGUACAGGGC | 38.4 nM | 28.9 nM |  |  |
| GCUCGAUGUGCUGAAAACAUGAGGAUCACCCAUGUAGAUGAUCAGGAUAUUUACGUGCUUUAUGUAGAGAAGGGAUCAUCGAGC |  |  | 64 nM | 27.7 nM |
| GCCAUCGCAUGAGGAUAUGCUCCGGUUUCCGGAGCAGAAGGCAUGUCGUAAGACAUGAGGAUCACCCAUGUAGUCAAGAUGGCA |  |  | 912 nM | 41.5 nM |
| UGUCCGGUCAUAGGAUAUGACAUGAGGAUCACCCAUGUCUGCUUGGCUUGACCGUUGAUCCAUUGUCAGAAGGGUGCCGUUACA | 43.2 nM | 63.1 nM |  |  |
| ACUGUCCGAGAGAAGGGAACAUGAGGAUCACCCAUGUUACCUCACCUGGUGACGGAACUCCAAGUUCAGGAUAUCUCGAGCGGU | 4.72 nM | 6.53 nM |  |  |
| CGCAUAUAUGUAAGGAUAUCUGCUUCGCAGAGGCAAGAGAAGGUACAUGAGGAUCACCCAUGUAUUUAAGGCGG | 22.6 nM | 25.6 nM |  |  |
| UAAAUUUUAUGAUAUUAUGACAUUAGAAGGCUGUACAUGUUGAUACAUGAGGAUCACCCAUGUAUAGAGGAUAUAGACAAUUAU | 40.5 nM | 92.6 nM |  |  |
| GCAGCUAAUAUUAUACAUGAGGAUCACCCAUGUUACAUGUGUAAGGAUAUUGAUGUUUAUAUAAACAAGAAGGUACGAAGCUGC |  |  | 20.5 nM | 13.1 nM |
| ACUGCCACAGGAUAUACGAAACUCUUGGGUUCCGCCGUGUGACAUGAGGAUCACCCAUGUAGAAGGGUGGCUUA | 606 nM | 416 nM |  |  |
| AGCUAGUCAGGAUAUACGUACAUGUCAUUAGACGUGAAGGGACAUGAGGAUCACCCAUGUAGAAGGGACUAGCU | 37.6 nM | 139 nM |  |  |
| CGCUGUCAUGCAGGAUAUGCAUUGGAUUACAAUGCAGAAGGGCGAUUACAUGAGGAUCACCCAUGUGUAGACAGUGAACAAGAG |  |  | 124 nM | 11.4 nM |
| UUUAGUUUAGGAUAUGUAGACGUUAACAUGAGGAUCACCCAUGUAGAUCCUGAAUUGGCUACAGAAGGAAGCAUUU | 285 nM | 531 nM |  |  |
| UUUAUGUGAGGAUAUCAGUAGUAAAAAAAUAAAAUUACUACUGAGAAGGCACAUGAGGAUCACCCAUGUCCUUC | 18.6 nM | 20 nM |  |  |
| GGGUACAUCGGAGGAUAUAAUGUAAAUACAUGAGGAUCACCCAUGUCGAUGGAGACAUCGGAGAUUGAGAAGGCCGAUGUACCG |  |  | 110 nM | 38.4 nM |
